Laboratory results from ChEMBL document CHEMBL3098095, “Synthesis and biological properties of thiazole-analogues of pyochelin, a siderophore of Pseudomonas aeruginosa” (Bioorg Med Chem Lett, 2014).
Activity calls are given as the source filed them. The calls are words filed in the database; no cut-off is given here.

Experiments:
[1] = target: T1, Fe(3+)-pyochelin receptor (Pseudomonas aeruginosa (strain ATCC 15692 / PAO1 / 1C / PRS 101 / LMG12228), UniProt P42512); experiment: Displacement of Pch-55Fe(III) from Pseudomonas aeruginosa PAD07 FptA after 1 hr in presence of CCCP
T1 sequence (P42512 whole entry): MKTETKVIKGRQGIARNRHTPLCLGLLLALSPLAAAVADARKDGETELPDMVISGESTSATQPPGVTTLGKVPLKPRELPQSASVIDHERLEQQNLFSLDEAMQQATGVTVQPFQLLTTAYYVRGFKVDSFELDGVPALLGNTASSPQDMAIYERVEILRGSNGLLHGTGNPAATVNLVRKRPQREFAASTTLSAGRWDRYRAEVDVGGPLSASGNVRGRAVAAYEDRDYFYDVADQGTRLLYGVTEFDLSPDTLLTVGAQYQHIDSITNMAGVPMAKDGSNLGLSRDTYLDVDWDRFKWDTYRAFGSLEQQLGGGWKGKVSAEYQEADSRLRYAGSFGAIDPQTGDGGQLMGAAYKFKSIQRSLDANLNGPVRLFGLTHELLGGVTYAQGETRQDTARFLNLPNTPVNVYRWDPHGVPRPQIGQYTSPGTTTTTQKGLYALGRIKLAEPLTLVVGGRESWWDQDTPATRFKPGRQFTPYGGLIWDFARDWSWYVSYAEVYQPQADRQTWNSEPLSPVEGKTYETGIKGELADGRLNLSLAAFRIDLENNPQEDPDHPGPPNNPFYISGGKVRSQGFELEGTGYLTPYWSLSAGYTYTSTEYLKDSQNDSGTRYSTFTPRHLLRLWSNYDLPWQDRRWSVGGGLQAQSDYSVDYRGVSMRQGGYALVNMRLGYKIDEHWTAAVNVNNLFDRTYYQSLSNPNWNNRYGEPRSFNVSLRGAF
Method in brief: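 PAD07 P. aeruginosa (mutant lacking pyochelin and pyoverdine), OD600 0.3, held 1 h at 0 °C in 50 mM Tris–HCl pH 8.0 with 200 µM CCCP to block uptake. Tracer 1 nM Pch-55Fe(III) competed by the Fe(III)-loaded compounds over […] range. Inhibition constant (Ki) derived from the competition.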

Pseudomonas aeruginosa = experiment: Induction of iron uptake in Pseudomonas aeruginosa PAD07 at 100 nM; format: functional, organism-based
Method in brief: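 PAD07 P. aeruginosa cells lacking endogenous siderophores, OD600 1, incubated at 37 °C with 100 nM of the 55Fe(III)-loaded compound. Aliquots taken at several times were centrifuged, and cell-pellet 55Fe was measured as iron transported. Repeated with the protonophore CCCP at 0 °C to check TonB-dependent uptake versus passive diffusion.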

CN1C(c2csc(-c3ccc(N)cc3O)n2)SC[C@H]1C(=O)O (mixture of isomers)
Ki ([1]; read-out: Ki): 0.0113 µM | Activity (Pseudomonas aeruginosa): Active

CN1C(c2csc(-c3ccc(O)cc3O)n2)SC[C@H]1C(=O)O (mixture of isomers)
Ki ([1]; read-out: Ki): 0.0065 µM | Activity (Pseudomonas aeruginosa): Active

CN1C(c2csc(-c3cc(N)ccc3O)n2)SC[C@H]1C(=O)O (mixture of isomers)
Ki [1]: Not Active | Activity (Pseudomonas aeruginosa): inactive

COc1cc(O)ccc1-c1nc(C2SC[C@@H](C(=O)O)N2C)cs1 (mixture of isomers)
Ki [1]: Not Active | Activity (Pseudomonas aeruginosa): inactive

COc1ccc(F)cc1-c1nc(C2SC[C@@H](C(=O)O)N2C)cs1 (mixture of isomers)
Ki ([1]; read-out: Ki): 1.44 µM | Activity (Pseudomonas aeruginosa): inactive

CN1[C@@H](c2csc(-c3ccccc3O)n2)SC[C@H]1C(=O)O
Ki ([1]; read-out: Ki): 0.0098 µM | Activity (Pseudomonas aeruginosa): Active

COc1ccc(N)cc1-c1nc(C2SC[C@@H](C(=O)O)N2C)cs1 (mixture of isomers)
Ki ([1]; read-out: Ki): 0.46 µM | Activity (Pseudomonas aeruginosa): inactive

COc1ccccc1-c1nc(C2SC[C@@H](C(=O)O)N2C)cs1 (mixture of isomers)
Ki [1]: Not Active | Activity (Pseudomonas aeruginosa): inactive

CN1[C@@H]([C@H]2CSC(c3ccccc3O)=N2)SC[C@H]1C(=O)O
Ki ([1]; read-out: Ki): 0.0022 µM | Activity (Pseudomonas aeruginosa): Active
